According to ChEMBL document CHEMBL3098086, “Synthesis and biological evaluation of α-triazolyl chalcones as a new type of potential antimicrobial agents and their interaction with calf thymus DNA and human serum albumin” (Eur J Med Chem, 2014):
In brackets after ≈: the same amount, converted by molar mass. Activity calls are given as the source filed them. The calls are words filed in the database; no cut-off is given here.

Legend:
Candida = test: Antifungal activity against Candida mycoderma ATCC 96918 after 24 hrs by micro broth dilution method; type: functional; conditions: ATCC 96918, 24 h
In short: (§1)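 Fungi: C. albicans ATCC 76615 and C. mycoderma ATCC 96918. MICs by two-fold broth microdilution in 96-well plates per NCCLS. Fluconazole served as positive control.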

Candida albicans = test: Antifungal activity against Candida albicans ATCC 76615 after 24 hrs by micro broth dilution method; type: functional; conditions: ATCC 76615, 24 h; in short: as §1
Bacillus = test: Antibacterial activity against Bacillus proteus ATCC 13315 after 24 hrs by twofold serial dilution method; type: functional; conditions: ATCC 13315, 24 h
In short: (§2)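 Bacterial strains: S. aureus ATCC 25923, B. subtilis ATCC 21216, M. luteus ATCC 4698, E. coli JM109, P. aeruginosa ATCC 27853, B. proteus ATCC 13315. MICs by two-fold broth microdilution in 96-well plates per NCCLS. Chloromycin and Norfloxacin served as positive controls.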

Pseudomonas aeruginosa = test: Antibacterial activity against Pseudomonas aeruginosa ATCC 27853 after 24 hrs by twofold serial dilution method; type: functional; conditions: ATCC 27853, 24 h; in short: as §2
Escherichia coli = test: Antibacterial activity against Escherichia coli JM109 after 24 hrs by twofold serial dilution method; type: functional; conditions: JM109, 24 h; in short: as §2
Salmonella typhi = test: Antibacterial activity against Bacillus typhi after 24 hrs by twofold serial dilution method; type: functional, Salmonella enterica subsp. enterica serovar Typhi; conditions: Salmonella enterica
In short: (§3)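 Two-fold broth microdilution per NCCLS recommendations. The MIC was read as the minimum inhibitory concentration. Chloromycin and Norfloxacin served as positive controls. Strains were Bacillus typhi (Gram-negative panel) and methicillin-resistant S. aureus N315.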

Micrococcus luteus = test: Antibacterial activity against Micrococcus luteus ATCC 4698 after 24 hrs by twofold serial dilution method; type: functional; conditions: ATCC 4698, 24 h; in short: as §2
Bacillus subtilis = test: Antibacterial activity against Bacillus subtilis ATCC 21216 after 24 hrs by twofold serial dilution method; type: functional; conditions: ATCC 21216, 24 h; in short: as §2
Staphylococcus aureus [1] = test: Antibacterial activity against Staphylococcus aureus ATCC 25923 after 24 hrs by twofold serial dilution method; type: functional; conditions: ATCC 25923, 24 h; in short: as §2
Staphylococcus aureus [2] = test: Antibacterial activity against methicillin-resistant staphylococcus aureus N315 after 24 hrs by twofold serial dilution method; type: functional; conditions: N315, 24 h; in short: as §3
Albumin [3] = target: T1, Albumin (Homo sapiens, UniProt P02768); test: Ratio of binding affinity to human serum albumin in presence of Zn2+ to binding affinity to human serum albumin absence of Zn2+; type: ADME; conditions: isolated protein
Albumin [4] = target: T1, Albumin; test: Ratio of binding affinity to human serum albumin in presence of Ni2+ to binding affinity to human serum albumin absence of Ni2+; type: ADME; conditions: isolated protein
Albumin [5] = target: T1, Albumin; test: Ratio of binding affinity to human serum albumin in presence of Pb2+ to binding affinity to human serum albumin absence of Pb2+; type: ADME; conditions: isolated protein
Albumin [6] = target: T1, Albumin; test: Ratio of binding affinity to human serum albumin in presence of Mg2+ to binding affinity to human serum albumin absence of Mg2+; type: ADME; conditions: isolated protein
Albumin [7] = target: T1, Albumin; test: Ratio of binding affinity to human serum albumin in presence of K+ to binding affinity to human serum albumin absence of K+; type: ADME; conditions: isolated protein
Albumin [8] = target: T1, Albumin; test: Ratio of binding affinity to human serum albumin in presence of Fe3+ to binding affinity to human serum albumin absence of Fe3+; type: ADME; conditions: isolated protein
Albumin [9] = target: T1, Albumin; test: Ratio of binding affinity to human serum albumin in presence of Ca2+ to binding affinity to human serum albumin absence of Ca2+; type: ADME; conditions: isolated protein
Albumin [10] = target: T1, Albumin; test: Ratio of binding affinity to human serum albumin in presence of Cu2+ to binding affinity to human serum albumin absence of Cu2+; type: ADME; conditions: isolated protein
Albumin [11] = target: T1, Albumin; test: Binding affinity to human serum albumin at pH 7.4 at 310 K by fluorescence quenching analysis; type: ADME; conditions: isolated protein
In short: (§4)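 Intrinsic HSA Trp fluorescence was quenched by compound titration at pH 7.4 and at 286, 298 or 310 K. Excitation was 295 nm, emission scanned 300–450 nm, both slits 2.5 nm, 1.0 cm quartz cells. Data were fitted by Stern–Volmer analysis to give KSV. Kq was calculated assuming an HSA fluorescence lifetime of 6.4 × 10^-9 s.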

Albumin [12] = target: T1, Albumin; test: Binding affinity to human serum albumin at pH 7.4 at 286 K by fluorescence quenching analysis; type: ADME; conditions: isolated protein; in short: as §4
Albumin [13] = target: T1, Albumin; test: Binding affinity to human serum albumin at pH 7.4 at 298 K by fluorescence quenching analysis; type: ADME; conditions: isolated protein; in short: as §4
DNA [14] = test: Binding affinity to calf thymus DNA by UV-vis absorption spectra analysis; type: nucleic-acid assay; conditions: Bos taurus
DNA [15] = test: Displacement of neutral red from calf thymus DNA by UV-vis absorption spectra analysis; type: nucleic-acid assay; conditions: Bos taurus

T1 sequence (P02768 whole entry): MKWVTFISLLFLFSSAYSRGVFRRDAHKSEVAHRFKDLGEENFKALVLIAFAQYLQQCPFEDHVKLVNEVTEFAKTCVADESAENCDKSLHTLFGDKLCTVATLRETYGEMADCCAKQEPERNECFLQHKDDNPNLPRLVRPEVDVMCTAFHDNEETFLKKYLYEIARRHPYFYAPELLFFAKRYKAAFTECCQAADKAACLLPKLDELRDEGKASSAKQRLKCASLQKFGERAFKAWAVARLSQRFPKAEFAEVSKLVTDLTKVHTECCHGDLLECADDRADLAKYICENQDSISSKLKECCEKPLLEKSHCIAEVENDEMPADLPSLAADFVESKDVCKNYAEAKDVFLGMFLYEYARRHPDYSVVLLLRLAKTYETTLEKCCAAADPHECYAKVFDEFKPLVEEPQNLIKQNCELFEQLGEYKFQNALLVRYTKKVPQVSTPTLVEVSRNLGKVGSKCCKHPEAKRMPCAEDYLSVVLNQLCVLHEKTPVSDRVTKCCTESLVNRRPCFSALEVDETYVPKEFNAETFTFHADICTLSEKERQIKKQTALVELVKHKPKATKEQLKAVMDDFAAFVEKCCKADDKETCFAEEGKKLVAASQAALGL

| SMILES | MIC (Candida) | MIC (Candida albicans) | MIC (Bacillus) | MIC (Pseudomonas aeruginosa) | MIC (Escherichia coli) | MIC (Salmonella typhi) | MIC (Micrococcus luteus) | MIC (Bacillus subtilis) | MIC (Staphylococcus aureus [1]) | MIC (Staphylococcus aureus [2]) | other results |
| --- | --- | --- | --- | --- | --- | --- | --- | --- | --- | --- | --- |
| OC(Cn1cncn1)(Cn1cncn1)c1ccc(F)cc1F [FLUCONAZOLE] | 4 µg/mL (≈ 13.1 µM) | 1 µg/mL (≈ 3.27 µM) |  |  |  |  |  |  |  |  |  |
| O=C(/C(=C/c1ccccc1)n1cncn1)c1ccc(Cl)cc1 | 64 µg/mL (≈ 207 µM) | 16 µg/mL (≈ 51.7 µM) | 64 µg/mL (≈ 207 µM) | 256 µg/mL (≈ 826 µM) | 128 µg/mL (≈ 413 µM) | 64 µg/mL (≈ 207 µM) | 64 µg/mL (≈ 207 µM) | 64 µg/mL (≈ 207 µM) | 64 µg/mL (≈ 207 µM) | 32 µg/mL (≈ 103 µM) |  |
| O=C(/C(=C/c1ccccc1)n1cncn1)c1ccc(F)cc1N1CCCCC1 | 8 µg/mL (≈ 21.3 µM) | 16 µg/mL (≈ 42.5 µM) | 8 µg/mL (≈ 21.3 µM) | 16 µg/mL (≈ 42.5 µM) | 16 µg/mL (≈ 42.5 µM) | 8 µg/mL (≈ 21.3 µM) | 4 µg/mL (≈ 10.6 µM) | 8 µg/mL (≈ 21.3 µM) | 16 µg/mL (≈ 42.5 µM) | 4 µg/mL (≈ 10.6 µM) | Ratio (Albumin [3]): 0.918; Ratio (Albumin [4]): 0.835; Ratio (Albumin [5]): 0.819; Ratio (Albumin [6]): 1.068; Ratio (Albumin [7]): 1.324; Ratio (Albumin [8]): 1.151; Ratio (Albumin [9]): 0.887; Ratio (Albumin [10]): 0.959; KSV (Albumin [11]): 5.84 ×10⁴ L/mol; KSV (Albumin [12]): 7.59 ×10⁴ L/mol; KSV (Albumin [13]): 6.72 ×10⁴ L/mol; Activity (DNA [14]): Dose-dependent effect; K (DNA [14]): 1.22 ×10⁴ L/mol; Activity (DNA [15]): Active |
| O=C(/C(=C/c1ccccc1)n1cncn1)c1ccc(N2CCCC2)cc1N1CCCC1 | 4 µg/mL (≈ 9.67 µM) | 8 µg/mL (≈ 19.3 µM) | 32 µg/mL (≈ 77.4 µM) | 32 µg/mL (≈ 77.4 µM) | 32 µg/mL (≈ 77.4 µM) | 8 µg/mL (≈ 19.3 µM) | 16 µg/mL (≈ 38.7 µM) | 16 µg/mL (≈ 38.7 µM) | 32 µg/mL (≈ 77.4 µM) | 16 µg/mL (≈ 38.7 µM) |  |
| O=C(/C(=C/c1ccccc1)n1cncn1)c1ccc(F)cc1N1CCCC1 | 256 µg/mL (≈ 706 µM) | 32 µg/mL (≈ 88.3 µM) | 16 µg/mL (≈ 44.1 µM) | 16 µg/mL (≈ 44.1 µM) | 8 µg/mL (≈ 22.1 µM) | 4 µg/mL (≈ 11 µM) | 16 µg/mL (≈ 44.1 µM) | 8 µg/mL (≈ 22.1 µM) | 16 µg/mL (≈ 44.1 µM) | 16 µg/mL (≈ 44.1 µM) |  |
| O=C(N[C@H](CO)[C@H](O)c1ccc([N+](=O)[O-])cc1)C(Cl)Cl [CHLORAMPHENICOL] |  |  | 32 µg/mL (≈ 99 µM) | 32 µg/mL (≈ 99 µM) | 32 µg/mL (≈ 99 µM) | 32 µg/mL (≈ 99 µM) | 8 µg/mL (≈ 24.8 µM) | 32 µg/mL (≈ 99 µM) | 16 µg/mL (≈ 49.5 µM) | 16 µg/mL (≈ 49.5 µM) |  |
| O=C(/C(=C/c1ccc(Cl)cc1)n1cncn1)c1ccc(F)cc1F | 16 µg/mL (≈ 46.3 µM) | 16 µg/mL (≈ 46.3 µM) | 64 µg/mL (≈ 185 µM) | 128 µg/mL (≈ 370 µM) | 64 µg/mL (≈ 185 µM) | 32 µg/mL (≈ 92.6 µM) | 64 µg/mL (≈ 185 µM) | 32 µg/mL (≈ 92.6 µM) | 16 µg/mL (≈ 46.3 µM) | 32 µg/mL (≈ 92.6 µM) |  |
| Cc1ccc(C(=O)/C(=C/c2ccccc2)n2cncn2)c(C)c1 | 256 µg/mL (≈ 844 µM) | 128 µg/mL (≈ 422 µM) | 128 µg/mL (≈ 422 µM) | 256 µg/mL (≈ 844 µM) | 256 µg/mL (≈ 844 µM) | 128 µg/mL (≈ 422 µM) | 256 µg/mL (≈ 844 µM) | 128 µg/mL (≈ 422 µM) | 128 µg/mL (≈ 422 µM) | 64 µg/mL (≈ 211 µM) |  |
| CCn1cc(C(=O)O)c(=O)c2cc(F)c(N3CCNCC3)cc21 [NORFLOXACIN] |  |  | 8 µg/mL (≈ 25.1 µM) | 16 µg/mL (≈ 50.1 µM) | 16 µg/mL (≈ 50.1 µM) | 4 µg/mL (≈ 12.5 µM) | 2 µg/mL (≈ 6.26 µM) | 1 µg/mL (≈ 3.13 µM) | 0.5 µg/mL (≈ 1.57 µM) | 8 µg/mL (≈ 25.1 µM) |  |
| O=C(/C(=C/c1ccccc1)n1cncn1)c1ccc(N2CCOCC2)cc1N1CCOCC1 | 64 µg/mL (≈ 144 µM) | 128 µg/mL (≈ 287 µM) | 64 µg/mL (≈ 144 µM) | 128 µg/mL (≈ 287 µM) | 32 µg/mL (≈ 71.8 µM) | 32 µg/mL (≈ 71.8 µM) | 64 µg/mL (≈ 144 µM) | 64 µg/mL (≈ 144 µM) | 32 µg/mL (≈ 71.8 µM) | 64 µg/mL (≈ 144 µM) |  |
